Tested on: HEK-293T
Assay: Multiplex assay against HEK293T;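 as to Population Tubulin-Different-Phenotype (%): share of the cells with healthy nuclei that show this phenotype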
Assay type: toxicity, cell-based
Details: human
Summary of the method: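 Live cells carried four stains from seeding: Hoechst33342, BioTracker Green Microtubule Cytoskeleton Dye, MitoTracker Red and Annexin V Alexa Fluor 680. They were imaged on a CQ1 microscope at 37°C and 5% CO2 after compound addition. Using CellPathfinder machine-learning gating, cells were split into Hoechst high-intensity objects or normal cells, normal cells into healthy, pyknosed or fragmented nuclei, and pyknosed cells into mitotic or apoptotic; tubulin, mitochondrial-mass and membrane-permeability phenotypes are per cents of healthy-nucleus cells.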

[1] = 12 h, 1 µM, compound concentration 1 uM, replicate 1
[2] = 12 h, 1 µM, compound concentration 1 uM, replicate 2
[3] = 12 h, 10 µM, compound concentration 10 uM, replicate 1
[4] = 12 h, 10 µM, compound concentration 10 uM, replicate 2
[5] = 24 h, 1 µM, compound concentration 1 uM, replicate 1
[6] = 24 h, 1 µM, compound concentration 1 uM, replicate 2
[7] = 24 h, 10 µM, compound concentration 10 uM, replicate 1
[8] = 24 h, 10 µM, compound concentration 10 uM, replicate 2
[9] = 48 h, 1 µM, compound concentration 1 uM, replicate 1
[10] = 48 h, 1 µM, compound concentration 1 uM, replicate 2
[11] = 48 h, 10 µM, compound concentration 10 uM, replicate 1
[12] = 48 h, 10 µM, compound concentration 10 uM, replicate 2

Question: Which results are given for `CCCSc1nc(N[C@@H]2C[C@H]2c2ccc(F)c(F)c2)c2nnn([C@@H]3C[C@H](OCCO)[C@@H](O)[C@H]3O)c2n1` [TICAGRELOR]?
Answer: Population Apoptotic (%) [1]: 56%; Population Fragmented Nuclei (%) [1]: 19%; Population Healthy Nuclei (%) [1]: 35%; Population Hoechst High Intensity Objects (%) [1]: 18%; Population Membrane Permeable-Phenotype (%) [1]: 4%; Population Mitochondria Different-Phenotype (%) [1]: 89%; Population Mitotic Cells (%) [1]: 43%; Population Normal (%) [1]: 81%; Population Pyknosed Nuclei (%) [1]: 45%; Population Tubulin-Different-Phenotype (%) [1]: 54%; Total Cell Count [1]: 167; Population Apoptotic (%) [2]: 9%; Population Fragmented Nuclei (%) [2]: 3%; Population Healthy Nuclei (%) [2]: 49%; Population Hoechst High Intensity Objects (%) [2]: 3%; Population Membrane Permeable-Phenotype (%) [2]: 10%; Population Mitochondria Different-Phenotype (%) [2]: 21%; Population Mitotic Cells (%) [2]: 90%; Population Normal (%) [2]: 96%; Population Pyknosed Nuclei (%) [2]: 46%; Population Tubulin-Different-Phenotype (%) [2]: 27%; Total Cell Count [2]: 190; Population Apoptotic (%) [3]: 68%; Population Fragmented Nuclei (%) [3]: 34%; Population Healthy Nuclei (%) [3]: 4%; Population Hoechst High Intensity Objects (%) [3]: 20%; Population Membrane Permeable-Phenotype (%) [3]: 14%; Population Mitochondria Different-Phenotype (%) [3]: 85%; Population Mitotic Cells (%) [3]: 31%; Population Normal (%) [3]: 79%; Population Pyknosed Nuclei (%) [3]: 60%; Population Tubulin-Different-Phenotype (%) [3]: 85%; Total Cell Count [3]: 178; Population Apoptotic (%) [4]: 85%; Population Fragmented Nuclei (%) [4]: 6%; Population Healthy Nuclei (%) [4]: 26%; Population Hoechst High Intensity Objects (%) [4]: 4%; Population Membrane Permeable-Phenotype (%) [4]: 2%; Population Mitochondria Different-Phenotype (%) [4]: 95%; Population Mitotic Cells (%) [4]: 14%; Population Normal (%) [4]: 95%; Population Pyknosed Nuclei (%) [4]: 66%; Population Tubulin-Different-Phenotype (%) [4]: 93%; Total Cell Count [4]: 176; Population Apoptotic (%) [5]: 46%; Population Fragmented Nuclei (%) [5]: 23%; Population Healthy Nuclei (%) [5]: 32%; Population Hoechst High Intensity Objects (%) [5]: 18%; Population Membrane Permeable-Phenotype (%) [5]: 2%; Population Mitochondria Different-Phenotype (%) [5]: 75%; Population Mitotic Cells (%) [5]: 53%; Population Normal (%) [5]: 81%; Population Pyknosed Nuclei (%) [5]: 44%; Population Tubulin-Different-Phenotype (%) [5]: 45%; Total Cell Count [5]: 181; Population Apoptotic (%) [6]: 18%; Population Fragmented Nuclei (%) [6]: 4%; Population Healthy Nuclei (%) [6]: 62%; Population Hoechst High Intensity Objects (%) [6]: 3%; Population Membrane Permeable-Phenotype (%) [6]: 7%; Population Mitochondria Different-Phenotype (%) [6]: 28%; Population Mitotic Cells (%) [6]: 81%; Population Normal (%) [6]: 96%; Population Pyknosed Nuclei (%) [6]: 33%; Population Tubulin-Different-Phenotype (%) [6]: 48%; Total Cell Count [6]: 257; Population Apoptotic (%) [7]: 76%; Population Fragmented Nuclei (%) [7]: 35%; Population Healthy Nuclei (%) [7]: 6%; Population Hoechst High Intensity Objects (%) [7]: 21%; Population Mitochondria Different-Phenotype (%) [7]: 77%; Population Mitotic Cells (%) [7]: 23%; Population Normal (%) [7]: 78%; Population Pyknosed Nuclei (%) [7]: 57%; Population Tubulin-Different-Phenotype (%) [7]: 88%; Total Cell Count [7]: 178; Population Apoptotic (%) [8]: 89%; Population Fragmented Nuclei (%) [8]: 4%; Population Healthy Nuclei (%) [8]: 26%; Population Hoechst High Intensity Objects (%) [8]: 7%; Population Membrane Permeable-Phenotype (%) [8]: 0%; Population Mitochondria Different-Phenotype (%) [8]: 95%; Population Mitotic Cells (%) [8]: 10%; Population Normal (%) [8]: 92%; Population Pyknosed Nuclei (%) [8]: 69%; Population Tubulin-Different-Phenotype (%) [8]: 95%; Total Cell Count [8]: 182; Population Apoptotic (%) [9]: 55%; Population Fragmented Nuclei (%) [9]: 23%; Population Healthy Nuclei (%) [9]: 40%; Population Hoechst High Intensity Objects (%) [9]: 12%; Population Membrane Permeable-Phenotype (%) [9]: 3%; Population Mitochondria Different-Phenotype (%) [9]: 51%; Population Mitotic Cells (%) [9]: 44%; Population Normal (%) [9]: 87%; Population Pyknosed Nuclei (%) [9]: 36%; Population Tubulin-Different-Phenotype (%) [9]: 50%; Total Cell Count [9]: 216; Population Apoptotic (%) [10]: 11%; Population Fragmented Nuclei (%) [10]: 5%; Population Healthy Nuclei (%) [10]: 78%; Population Hoechst High Intensity Objects (%) [10]: 4%; Population Membrane Permeable-Phenotype (%) [10]: 4%; Population Mitochondria Different-Phenotype (%) [10]: 12%; Population Mitotic Cells (%) [10]: 88%; Population Normal (%) [10]: 95%; Population Pyknosed Nuclei (%) [10]: 16%; Population Tubulin-Different-Phenotype (%) [10]: 31%; Total Cell Count [10]: 492; Population Apoptotic (%) [11]: 81%; Population Fragmented Nuclei (%) [11]: 38%; Population Healthy Nuclei (%) [11]: 3%; Population Hoechst High Intensity Objects (%) [11]: 24%; Population Membrane Permeable-Phenotype (%) [11]: 50%; Population Mitochondria Different-Phenotype (%) [11]: 75%; Population Mitotic Cells (%) [11]: 18%; Population Normal (%) [11]: 75%; Population Pyknosed Nuclei (%) [11]: 58%; Population Tubulin-Different-Phenotype (%) [11]: 75%; Total Cell Count [11]: 173; Population Apoptotic (%) [12]: 92%; Population Fragmented Nuclei (%) [12]: 7%; Population Healthy Nuclei (%) [12]: 29%; Population Hoechst High Intensity Objects (%) [12]: 5%; Population Membrane Permeable-Phenotype (%) [12]: 2%; Population Mitochondria Different-Phenotype (%) [12]: 97%; Population Mitotic Cells (%) [12]: 7%; Population Normal (%) [12]: 94%; Population Pyknosed Nuclei (%) [12]: 63%; Population Tubulin-Different-Phenotype (%) [12]: 86%; Total Cell Count [12]: 164

Source: ChEMBL document CHEMBL4689842, “EUbOPEN Chemogenomics Library wave 1” (2021)
